# Assay results gathered from unrelated publications.
# Each line is one published result; the experiments were not run side by side.
# Target: Mitogen-activated protein kinase 8 (MAPK8, Homo sapiens, UniProt P45983)
SMILES,test,conditions,measurement,value
CN(c1ccnc(CNc2nc(Nc3ccc4c(c3)CC(=O)N4)ncc2C(F)(F)F)n1)S(C)(=O)=O,"cell-free assay, competition with immobilised ligand",1 µM,remaining binding,65%
CCN(CC)CCNC(=O)c1c(C)[nH]c(/C=C2\C(=O)Nc3ccc(F)cc32)c1C,cell-free assay,0.5 µM,remaining signal,91.8%
CC(C)(C)C(=O)c1sc(NC2CCCCC2)nc1N,"enzyme activity, inhibitor",10 µM,remaining activity,98%
COc1cc(-c2cc(-c3ccc(N4CCNCC4)cc3)cnc2C)cc(OC)c1OC,"enzyme activity, inhibitor",1 µM,inhibition,2%
Cc1ccc(C(=O)NCc2ccsc2)cc1C#Cc1cn(C(C)C)c2ncnc(N)c12,"enzyme activity, inhibitor",1 µM,activity vs control,103%
N#CCCc1ccc2c(c1)-c1[nH]c3ccc([N+](=O)[O-])cc3c1CC(=O)N2,cell-free assay,0.5 µM,remaining signal,93.1%
Nc1nc(NC2CCCCC2)sc1C(=O)c1ccccc1,"enzyme activity, inhibitor",10 µM,remaining activity,60%
CCC1(CC)NC(=O)c2c(c3ccc(Cl)c(Cl)c3n2C)C1C#N (centres unmarked),"thermal stability, DSF",10 µM,ΔTm,0.3 °C
CN([C@@H]1CCc2c(CC(=O)O)c3ccccc3n2C1)S(=O)(=O)c1ccc(F)cc1,"cell-free assay, competition with immobilised ligand",1 µM,remaining binding,77%
CC(C)(O)[C@H]1CC[C@H](Nc2ccc3ncc(-c4cccc(C(F)(F)F)c4)n3n2)CC1,"enzyme activity, inhibitor",1 µM,remaining activity,107%
c1ccc(N2CCN(Cc3nc4ccccc4[nH]3)CC2)nc1,"binding, competition with immobilised ligand",1 µM,remaining binding,100%
COc1cc2ncnc(Nc3ccc(Oc4ccccc4)c(C)c3C)c2cc1OC,"enzyme activity, inhibitor",1 µM,inhibition,2%
Cn1c2c(Cl)c(Cl)ccc2c2cn[nH]c(=O)c21,"thermal stability, DSF",10 µM,ΔTm,-0.3 °C
Cc1ccc(C(=O)Nc2ccc(CN3CCN(C)CC3)c(C(F)(F)F)c2)cc1C#Cc1cnc2cccnn12,"enzyme activity, inhibitor",23.5 nM,remaining activity,82%
FC(F)(F)Oc1cccc(-c2cnc3ccc(-c4ccncc4)nn23)c1,"enzyme activity, inhibitor, radiometric",1 µM,activity vs control,91%
CN(C)C1CCN(CC#Cc2nn(C3CCCC3)c3nc(NCc4ccccc4)ncc23)C1 (centres unmarked),"enzyme activity, inhibitor, FRET",1 µM,inhibition,5%
O=C1NC(=O)c2cc(Nc3ccc(F)cc3)c(Nc3ccc(F)cc3)cc21,cell-free assay,0.5 µM,remaining signal,91.4%
CC1=C(C#N)C(c2ccc3c(c2)c(NC(=O)c2ccccc2C)nn3C)C(C#N)=C(C)N1,"cell-free assay, competition with immobilised ligand",1 µM,remaining binding,88%
Cn1c2c(c3ccc(Cl)c(Cl)c31)C(C#N)C1(CCOCC1)NC2=O (centres unmarked),"thermal stability, DSF",10 µM,ΔTm,-0.1 °C
COc1cc(/C=C/C(=O)CC(=O)/C=C/c2ccc(O)c(OC)c2)ccc1O,"enzyme activity, inhibitor",1 µM,activity vs control,99%
Cn1c2c(c3ccc(Cl)c(Cl)c31)C(C#N)C1(CCCC1)NC2=O (centres unmarked),"thermal stability, DSF",10 µM,ΔTm,0.6 °C
Cc1sc(C(=O)NC2COC2)cc1-n1cc(NC(=O)Nc2c(F)cccc2Cl)cn1,"enzyme activity, inhibitor",10 µM,remaining activity,76.3%
CCOCCn1cc(C(=O)Nc2ccc(-n3nc(-c4cccnc4)cc3C(F)(F)F)cn2)ccc1=O,"cell-free assay, competition with immobilised ligand",1 µM,remaining binding,72%
COc1cc(Nc2cnc(C#N)c(O[C@H](C)CN(C)C)n2)ncc1-c1cnn(C)c1,"enzyme activity, inhibitor, radiometric",1 µM,remaining activity,104%
N#Cc1c(NC(=O)c2cccc3ccccc23)sc2c1CCCC2,cell-free assay,0.5 µM,remaining signal,87.3%
Cc1cc(NC(=O)c2cccc(S(F)(F)(F)(F)F)c2)cc(-n2ccn3nc(-c4cccnc4)cc23)c1,"cell-free assay, competition with immobilised ligand",1 µM,remaining binding,55.9%
CNCc1ccc(-c2cc(-c3nc(-c4ccc(S(=O)(=O)C(C)C)cc4)cnc3N)on2)cc1,"enzyme activity, inhibitor",0.4 µM,inhibition,6%
CCCS(=O)(=O)Nc1ccc(F)c(C(=O)c2c[nH]c3ncc(-c4ccc(Cl)cc4)cc23)c1F,"enzyme activity, inhibitor",1 µM,inhibition,< 10%
CC(C)(C)c1nc2c(s1)c1nc(N)ncc1c1ccc(NS(=O)(=O)c3c(F)cccc3F)c(F)c12,"enzyme activity, inhibitor, radiometric",1 µM,remaining activity,75%
N#CC1c2c([nH]c3c(Cl)c(Cl)ccc23)C(=O)NC12CCCCC2 (racemic),"thermal stability, DSF",10 µM,ΔTm,1.8 °C
Oc1cccc(-c2nc(N3CCOCC3)c3oc4ncccc4c3n2)c1,"enzyme activity, inhibitor",10 µM,remaining activity,102%
NS(=O)(=O)c1cc(NC(=O)C2(c3ccccc3Cl)CC2)ccc1Oc1cccc(Cl)c1,"cell-free assay, competition with immobilised ligand",1 µM,remaining binding,100%
Cn1c(=O)n(-c2ccc(C(C)(C)C#N)cc2)c2c3cc(-c4cnc5ccccc5c4)ccc3ncc21,"enzyme activity, inhibitor",10 µM,remaining activity,105%
CC(C)(O)c1cncc(-c2nc3ccc(F)cc3n2C2CC2)c1,"cell-free assay, competition with immobilised ligand",1 µM,remaining binding,100%
CC/C(=N\NC(=O)NCc1cccc(O)c1)c1ccc(O)c(C)c1O,"enzyme activity, inhibitor",0.1 µM,inhibition,-2.4%
